The text below walks through data of ChEMBL document CHEMBL4368886, “Design, synthesis, and biological activity of novel ammonium salts containing sterically hindered phenolic fragment and phosphoryl group” (Medchemcomm, 2018).

The nature of data set [1]: (§1) Bactericidal activity against Trichophyton mentagrophytes var. granulosum 1773 measured after 4 hrs. The format is functional. The note with it: Trichophyton mentagrophytes, 1773, 4 h. The method in brief: (§2)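 Microbicidal (bactericidal/fungicidal) concentration, killing of microbial cells, determined per literature procedures; tests in duplicate, repeated twice.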
The subject of data set [2] is Candida albicans. In words: Antimicrobial activity against Candida albicans 855-653 measured after 14 days by two-fold serial dilution method. The format is functional. The note with it: 855-653, 336 h.
Data set [3] deals with Candida albicans. In words: Bactericidal activity against Candida albicans 855-653 measured after 4 hrs. In kind it is functional. The note with it: 855-653, 4 h. The gist of the method:
as §2

The test system of data set [4] is Trichophyton mentagrophytes. In words: Antimicrobial activity against Trichophyton mentagrophytes var. gypseum 1773 measured after 14 days by two-fold serial dilution method. The format is functional.
Data set [5] concerns Escherichia coli. In words: Antimicrobial activity against Escherichia coli CDC F-50 measured every 24 hrs for 5 days by two-fold serial dilution method. In kind it is functional.
Data set [6] has as its system WI-38. In words: Cytotoxicity against human WI38 cells assessed as reduction in cell viability at 47 uM by Cytell imaging analysis. In kind it is cell-based. The conditions noted are these: wi-38, 47 µM. The gist of the method: (§3)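 WI-38 human embryonic lung and Chang liver cells exposed to compounds at three concentrations each (0.70–47.0 μM range, spanning antimicrobial concentrations); cytotoxicity read as number of viable cells counted.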

A short description of data set [7]: Cytotoxicity against human Chang cells assessed as reduction in cell viability at 0.7 to 11.3 uM by Cytell imaging analysis. The format is cell-based. The method in brief:
as §3

For data set [8], the system named is Trichophyton mentagrophytes var. granulosum. The data set is described as §1. The format is functional. The gist of the method:
as §2

Data set [9] concerns Staphylococcus aureus. In words: Bactericidal activity against Staphylococcus aureus 209p measured after 4 hrs. The format is functional. The gist of the method: as §2
Data set [10] is described as follows: Antioxidant activity assessed as ABAP free radical scavenging activity by measuring decrease in chemiluminescence intensity at 0.5 mM. In kind it is functional. Details: scale not given: the % may be the effect or the level left. The gist of the method: (§4)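 Chemiluminescent radical system of ABAP (2,2′-azobis(2-methylpropionamidine) dihydrochloride) plus luminol in buffer, total 1.000 mL; baseline recorded, then test substance added at 0.25, 0.50 or 1.00 mM; chemiluminescence intensity followed over time and expressed as percent of initial value. Ionol used as reference antioxidant.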

Data set [11] concerns Staphylococcus aureus. In words: Antimicrobial activity against Staphylococcus aureus 209p measured every 24 hrs for 5 days by two-fold serial dilution method. In kind it is functional.
The nature of data set [12]: Antioxidant activity assessed as ABAP free radical scavenging activity by measuring decrease in chemiluminescence intensity at 0.25 mM. In kind it is functional. Details: scale not given: the % may be the effect or the level left. The method in brief:
as §4

Data set [13] relates to Aspergillus niger. In words: Bactericidal activity against Aspergillus niger BKMF-1119 measured after 4 hrs. In kind it is functional, organism-based. The gist of the method:
as §2

In data set [14] the test system is Aspergillus niger. In words: Antimicrobial activity against Aspergillus niger BKMF-1119 measured after 14 days by two-fold serial dilution method. The format is functional, organism-based.
Data set [15] has as its system WI-38. In words: Cytotoxicity against human WI38 cells assessed as reduction in cell viability at 0.7 to 11.3 uM by Cytell imaging analysis. In kind it is cell-based. The conditions noted are these: wi-38, 11.3 µM. The gist of the method:
as §3

Data set [16] concerns Escherichia coli. In words: Bactericidal activity against Escherichia coli CDC F-50 measured after 4 hrs. In kind it is functional. The conditions noted are these: CDC F-50, 4 h. The method in brief:
as §2

Data set [17] concerns Pseudomonas aeruginosa. In words: Bactericidal activity against Pseudomonas aeruginosa ATCC 9027 measured after 4 hrs. In kind it is functional. The method in brief:
as §2

Data set [18] is described as follows: Antioxidant activity assessed as ABAP free radical scavenging activity by measuring decrease in chemiluminescence intensity at 1 mM. The format is functional. More on the design: scale not given: the % may be the effect or the level left. The gist of the method:
as §4

Data set [19] is described as follows: Cytotoxicity against human Chang cells assessed as reduction in cell viability at 47 uM by Cytell imaging analysis. In kind it is cell-based. The method in brief:
as §3

For data set [20], the system named is Bacillus cereus. In words: Antimicrobial activity against Bacillus cereus ATCC 8035 measured every 24 hrs for 5 days by two-fold serial dilution method. The format is functional.
The subject of data set [21] is Bacillus cereus. In words: Bactericidal activity against Bacillus cereus ATCC 8035 measured after 4 hrs. In kind it is functional. The conditions noted are these: ATCC 8035, 4 h. The method in brief:
as §2

The test system of data set [22] is Pseudomonas aeruginosa. In words: Antimicrobial activity against Pseudomonas aeruginosa ATCC 9027 measured every 24 hrs for 5 days by two-fold serial dilution method. The format is functional.
Data set [23] is described as follows: Antioxidant activity assessed as ABAP free radical scavenging activity by measuring decrease in chemiluminescence intensity at 0.25 mM measured after 400 secs. In kind it is functional. The gist of the method: as §4
Data set [24] can be described thus: Antioxidant activity assessed as ABAP free radical scavenging activity by measuring decrease in chemiluminescence intensity at 0.5 mM measured after 500 secs. The format is functional. The gist of the method: as §4
Data set [25] is described as follows: Antioxidant activity assessed as ABAP free radical scavenging activity by measuring decrease in chemiluminescence intensity at 1 mM measured after 600 secs. The format is functional. Details: scale not given: the % may be the effect or the level left. The gist of the method:
as §4

≈ marks a conversion by molar mass, not a printed value. Calls of active or inactive are those of the source. The rule behind the calls is not given here.

In general, MIC refers to the lowest concentration that inhibits growth of the organism. For the compound `CC(=O)N1CCN(c2ccc(OCC3COC(Cn4ccnc4)(c4ccc(Cl)cc4Cl)O3)cc2)CC1` (stereo unspecified) [KETOCONAZOLE], the MIC came out at 15.2 µM (≈ 8.08 µg/mL) in data set [1]; 7.6 µM (≈ 4.04 µg/mL) with Candida albicans [2]; 15.2 µM (≈ 8.08 µg/mL) with Candida albicans [3]; 7.6 µM (≈ 4.04 µg/mL) in [4] (var. gypseum 1773, 336 h).

Turning to `CCCCCCCCCC[N+](C)(C)CCNC(c1cc(C(C)(C)C)c(O)c(C(C)(C)C)c1)P(=O)(OCC)OCC.[Br-]` (stereo unspecified), the MIC against Escherichia coli [5] was determined as 94.1 µM; against Staphylococcus aureus [9], 2.9 µM; with Candida albicans [2], 47 µM; in the data set with Candida albicans [3], 47 µM; in the data set on Staphylococcus aureus [11], 2.9 µM; with Escherichia coli [16] it was 188 µM. The minimal inhibitory concentration (MIC) in the data set with Bacillus cereus [20] came out at 2.9 µM; against Bacillus cereus [21], 2.9 µM; in the data set with Pseudomonas aeruginosa [22], 94.1 µM. The Activity result is “Toxic” in the data set with WI-38 [6]; “Non-Toxic” in data set [7]; 26% in data set [10]; 44% in [12]; “Non-Toxic” in the data set on WI-38 [15]; 20% in data set [18]. In addition, in data set [19], the Activity entry was “Toxic”. For the same compound, the MIC entry (in data set [8]; in data set [4]; in the data set on Aspergillus niger [13]; with Aspergillus niger [14]; in the data set with Pseudomonas aeruginosa [17]) was “inactive” each time.

Turning to `CCCCCCCCCC[N+](C)(C)CCCNC(c1cc(C(C)(C)C)c(O)c(C(C)(C)C)c1)P(=O)(OC(C)C)OC(C)C.[Br-]` (stereo unspecified), the minimum inhibitory concentration (MIC) worked out at 44.3 µM in the data set with Escherichia coli [5]; 1.3 µM against Staphylococcus aureus [9]; 11 µM against Candida albicans [2]; 11 µM against Candida albicans [3]; 0.7 µM with Staphylococcus aureus [11]; 177 µM against Escherichia coli [16]. The minimum inhibitory concentration (MIC) against Pseudomonas aeruginosa [17] (ATCC 9027, 4 h) was 44.3 µM; in the data set with Bacillus cereus [20] it was 2.7 µM; in the data set with Bacillus cereus [21] it was 177 µM; against Pseudomonas aeruginosa [22], 22 µM. The Activity entry was “Non-Toxic” in data set [7]; 26% in data set [10]; 44% in data set [12]; “Non-Toxic” in the data set on WI-38 [15]; 26% in data set [25]. For the same compound, the MIC entry (in data set [8]; in data set [4]; in the data set on Aspergillus niger [13]; in the data set with Aspergillus niger [14]) was “inactive” in each case. The outcome in data set [23] and in data set [24] was Active.
